Assay results published in ChEMBL document CHEMBL1129996, “1-Aryl-3,5-dihydro-4H-2,3-benzodiazepin-4-ones: novel AMPA receptor antagonists” (J Med Chem, 1997).
Where “and” joins values, the source holds several entries; their conditions need not be identical. Equal values may be shown once.

Key:
Mus musculus [1] = assay: Anticonvulsant activity against tonic phase of the audiogenic seizures in DBA / 2 mice 30 min after ip administration at a dose range 10-100 uM/kg; assay type: functional; conditions: 0.5 h
Summary of the method: (§1)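 Groups of 10 DBA/2 mice of either sex; drug ip (0.1 mL/10 g) as fresh solution in 50% DMSO/50% saline, 30 min before auditory stimulation (12-16 kHz, 109 dB, 60 s or until tonic extension) under perspex dome after 60 s habituation. Latency and incidence of wild running, clonic and tonic phases scored; ED50 (95% confidence limits) by Litchfield-Wilcoxon.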

Mus musculus [2] = assay: Anticonvulsant activity against clonic phase of the audiogenic seizures in DBA / 2 mice 30 min after ip administration at a dose range 10-100 uM/kg; assay type: functional; conditions: 0.5 h; summary of the method: as §1
[3] = Relative lipophilicity of compound; assay type: physicochemical; conditions: reversed-phase TLC, acetone/water 2:1
Summary of the method: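 Reversed-phase TLC type lipophilicity: plates dried 105 °C 1 h, mobile phase acetone:water 2:1, 1 µL of 3 mg/mL CHCl3 solution spotted; five runs with varied positions, mean Rf converted as Rm = log[(1/Rf) - 1].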

Mus musculus [4] = assay: Anticonvulsant activity against the clonic seizures induced by icv injection of AMPA in DBA / 2 mice at a dose range of 10-200 uM/kg; assay type: functional; conditions: central
Mus musculus [5] = assay: Anticonvulsant activity against the maximal electroshock in Swiss mice after 45 minutes pretreatment at a dose range 10-150 uM/kg; assay type: functional
Summary of the method: (§2)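 Swiss mice dosed ip in 50% DMSO/50% saline 45 min before ear-clip electroshock (50 mA, 20 ms pulses, 35 Hz, 400 ms). Protection = abolition of tonic hindlimb extension. Usually 4-5 doses with 8-10 mice each; ED50 (95% confidence limits) by Litchfield-Wilcoxon.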

Mus musculus [6] = assay: Anticonvulsant activity against the tonic seizures induced by icv injection of AMPA in DBA / 2 mice at a dose range of 10-200 uM/kg; assay type: functional; conditions: central
Mus musculus [7] = assay: Pentylenetetrazole-induced seizures in Swiss mice after 45 min pretreatment at a dose range 10-150 uM/kg; assay type: functional
Mus musculus [8] = assay: Audiogenic seizures after pretreatment with Aniracetam in DBA / 2 mice clonic phase at a dose range of 33-300 uM/kg; assay type: functional
Summary of the method: (§3)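 DBA/2 mice pretreated with aniracetam 50 nmol icv 60 min before auditory testing, with ip 2,3-benzodiazepine; audiogenic clonic and tonic phases scored; ED50 by Litchfield-Wilcoxon.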

Mus musculus [9] = assay: Audiogenic seizures after pretreatment with Aniracetam in DBA / 2 mice tonic phase at a dose range of 33-300 uM/kg; assay type: functional; summary of the method: as §3
[10] = Therapeutic index it is the ratio between TD50 and ED50 (from the clonic phase of the audiogenic seizures); conditions: read-out: TI
Summary of the method: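 Therapeutic index computed as rotarod TD50 divided by ED50 for the clonic phase of audiogenic seizures in DBA/2 mice.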

[11] = Motor toxicity in 50% of mice on locomotion assessed by Rotarod test following 30 min ip administration; assay type: organism-based; conditions: mouse, in vivo
Summary of the method: (§4)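 Male Swiss mice (20-26 g, 48-54 days), groups of 10, trained on rotarod (3 cm, 8 rpm); tested 30 min after ip dosing. Impairment = failure to stay on for 2 min; TD50 (95% confidence limits) by Litchfield-Wilcoxon.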

Mus musculus [12] = assay: Anticonvulsant activity against the clonic seizures induced by icv injection of AMPA in DBA / 2 mice at a dose range of 10-200 uM / kg (95% confidence limits); assay type: functional; conditions: central
Mus musculus [13] = assay: Anticonvulsant activity against the maximal electroshock in Swiss mice after 45 minutes pretreatment at a dose range uM/kg; assay type: functional; summary of the method: as §2
Mus musculus [14] = organism: Mus musculus; assay: Pentylenetetrazole-induced seizures in Swiss mice after 45 min pretreatment at a dose range 10-150 uM / kg (95% confidence limits); assay type: functional
Mus musculus [15] = organism: Mus musculus; assay: Audiogenic seizures after concomitant treatment with Flumazenil (24.72 uM) in DBA / 2 mice clonic phase; assay type: functional
Mus musculus [16] = organism: Mus musculus; assay: Audiogenic seizures after concomitant treatment with Flumazenil (24.72 uM) in DBA / 2 mice tonic phase; assay type: functional
Mus musculus [17] = organism: Mus musculus; assay: Audiogenic seizures after concomitant treatment with Flumazenil (8.24 uM) in DBA / 2 mice clonic phase; assay type: functional
Mus musculus [18] = organism: Mus musculus; assay: Audiogenic seizures after concomitant treatment with Flumazenil (8.24 uM) in DBA / 2 mice tonic phase; assay type: functional
Mus musculus [19] = assay: Audiogenic seizures after pretreatment with Aniracetam in DBA / 2 mice clonic phase at a dose range of 10-200 uM/kg; assay type: functional; summary of the method: as §3
Mus musculus [20] = assay: Audiogenic seizures after pretreatment with Aniracetam in DBA / 2 mice tonic phase at a dose range of 10-200 uM/kg; assay type: functional; summary of the method: as §3
Mus musculus [21] = assay: Anticonvulsant activity against tonic phase of the audiogenic seizures in DBA / 2 mice 30 min after ip administration at a dose range 33-133 uM/kg; assay type: functional; conditions: 0.5 h; summary of the method: as §1
Mus musculus [22] = assay: Anticonvulsant activity against clonic phase of the audiogenic seizures in DBA / 2 mice 30 min after ip administration at a dose range 33-133 uM/kg; assay type: functional; conditions: 0.5 h; summary of the method: as §1
Mus musculus [23] = assay: Anticonvulsant activity against tonic phase of the audiogenic seizures in DBA / 2 mice 30 min after ip administration at a dose range 10-66 uM/kg; assay type: functional; conditions: 0.5 h; summary of the method: as §1
Mus musculus [24] = assay: Anticonvulsant activity against clonic phase of the audiogenic seizures in DBA / 2 mice 30 min after ip administration at a dose range 10-66 uM/kg; assay type: functional; conditions: 0.5 h; summary of the method: as §1
Mus musculus [25] = assay: Anticonvulsant activity against clonic phase of the audiogenic seizures in DBA / 2 mice 30 min after ip administration at a dose range 10-120 uM/kg; assay type: functional; conditions: 0.5 h; summary of the method: as §1
Mus musculus [26] = assay: Anticonvulsant activity against tonic phase of the audiogenic seizures in DBA / 2 mice 30 min after ip administration at a dose range 10-120 uM/kg; assay type: functional; conditions: 0.5 h; summary of the method: as §1
[27] = Motor toxicity in 50% of mice on locomotion assessed by Rotarod test following 30 min ip administration (95% confidence limits); assay type: organism-based; conditions: mouse, in vivo; summary of the method: as §4
Mus musculus [28] = assay: Anticonvulsant activity against clonic phase of the audiogenic seizures in DBA / 2 mice 30 min after ip administration at a dose range 10-133 uM/kg; assay type: functional; conditions: 0.5 h; summary of the method: as §1
Mus musculus [29] = assay: Anticonvulsant activity against tonic phase of the audiogenic seizures in DBA / 2 mice 30 min after ip administration at a dose range 10-133 uM/kg; assay type: functional; conditions: 0.5 h; summary of the method: as §1

| SMILES | ED50 (Mus musculus [1]) | ED50 (Mus musculus [2]) | Rm [3] | ED50 (Mus musculus [5]) | ED50 (Mus musculus [7]) | therapeutic index (TD50/ED50) [10] | TD50 at 0.5 h [11] | ED50 (Mus musculus [25]) | ED50 (Mus musculus [26]) | further results |
| --- | --- | --- | --- | --- | --- | --- | --- | --- | --- | --- |
| COc1cc2c(cc1OC)C(c1ccc(Br)cc1)=NN(C)C(=O)C2 | 38 µmol/kg and 14.8 mg/kg | 63 µmol/kg and 24.5 mg/kg | 0.288 |  |  |  |  |  |  |  |
| COc1cc2c(cc1OC)C(c1ccccc1)=NN(C)C(=O)C2 | 26.7 µmol/kg and 8.28 mg/kg | 37.8 µmol/kg and 11.7 mg/kg | 0 | 42.7 µmol/kg | 89.9 µmol/kg | 4.1 | 154 µmol/kg |  |  | ED50 (Mus musculus [4]): 76.1 µmol/kg; ED50 (Mus musculus [6]): 69.6 µmol/kg; ED50 (Mus musculus [8]): 259 µmol/kg; ED50 (Mus musculus [9]): 197 µmol/kg |
| COc1cc2c(cc1OC)C(c1ccc(N)cc1)=NN(C)C(=O)C2 | 43.7 µmol/kg and 14.2 mg/kg | 50.2 µmol/kg and 16.3 mg/kg | -0.374 |  |  | 3.2 | 159 µmol/kg |  |  | ED50 (Mus musculus [12]): 72.1 µmol/kg; ED50 (Mus musculus [13]): 57.2 µmol/kg; ED50 (Mus musculus [6]): 62.4 µmol/kg; ED50 (Mus musculus [14]): 70.8 µmol/kg; ED50 (Mus musculus [15]): 45.9 µmol/kg; ED50 (Mus musculus [16]): 32.2 µmol/kg; ED50 (Mus musculus [17]): 51.2 µmol/kg; ED50 (Mus musculus [18]): 38.5 µmol/kg; ED50 (Mus musculus [19]): 141 µmol/kg; ED50 (Mus musculus [20]): 112 µmol/kg |
| COc1ccc2c(c1)CC(=O)N(C)N=C2c1ccccc1 |  |  | 0.189 |  |  |  |  |  |  | ED50 (Mus musculus [21]): 99.1 µmol/kg and 27.8 mg/kg; ED50 (Mus musculus [22]): 117 µmol/kg and 32.8 mg/kg |
| COc1cc2c(cc1OC)C(c1cccc(N)c1)=NN(C)C(=O)C2 |  |  | -0.327 |  |  |  |  |  |  | ED50 (Mus musculus [23]): 30.6 µmol/kg and 9.94 mg/kg; ED50 (Mus musculus [24]): 36.8 µmol/kg and 11.9 mg/kg |
| COc1cc2c(cc1OC)C(c1ccc(C#N)cc1)=NN(C(C)=O)C(=O)C2 |  |  | -0.065 |  |  |  | > 150 µmol/kg | > 120 µmol/kg and > 44 mg/kg | > 120 µmol/kg and > 44 mg/kg |  |
| COc1cc2c(cc1OC)C(c1ccc([N+](=O)[O-])cc1)=NNC(=O)C2 |  |  | -0.096 | > 150 µmol/kg |  |  |  | > 120 µmol/kg and > 44 mg/kg | > 120 µmol/kg and > 44 mg/kg | ED50 (Mus musculus [14]): > 150 µmol/kg; TD50 at 0.5 h [27]: > 150 µmol/kg |
| COc1cc2c(cc1OC)C(c1ccc(Br)cc1)=NNC(=O)C2 |  |  | 0.052 | 123 µmol/kg | > 150 µmol/kg | 2 | 226 µmol/kg |  |  | ED50 (Mus musculus [28]): 110 µmol/kg and 41.2 mg/kg; ED50 (Mus musculus [29]): 82.5 µmol/kg and 30.7 mg/kg |
| COc1cc2c(cc1OC)C(c1ccccc1)=NN(C(C)=O)C(=O)C2 | 72.1 µmol/kg and 24.4 mg/kg | 101 µmol/kg and 33.3 mg/kg | -0.052 |  |  | 1.8 | 181 µmol/kg |  |  |  |
| COc1cc2c(cc1OC)C(c1cccc([N+](=O)[O-])c1)=NNC(=O)C2 |  |  | -0.14 | > 150 µmol/kg | > 150 µmol/kg |  | > 150 µmol/kg | > 120 µmol/kg and > 44 mg/kg | > 120 µmol/kg and > 44 mg/kg |  |
